Test results from ChEMBL document CHEMBL1649304, “Efficacy of posaconazole as treatment and prophylaxis against Fusarium solani” (Antimicrob Agents Chemother, 2010).
In brackets after ≈: the same amount, converted by molar mass. Activity calls are given as the source filed them. No cut-off for these calls is given here.

Tests used:
Fusarium solani [1] = assay: Antifungal activity against inoculum range 6.5 x 10^5 to 6.8 x 10^5 conidia/animal Fusarium solani infected in ICR mouse assessed as bacterial count in kidney tissue at 6.25 mg/kg, po BID treated after 12 hrs of inoculation; type: functional
Procedure, shortened: (§1)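 Outbred ICR mice were made neutropenic with 5-fluorouracil 150 mg/kg i.v. 1 day before i.v. infection with F. solani isolate 95-2478 conidia (0.2 ml). Posaconazole oral suspension was given by gavage BID from 12 h after inoculation until day 9. Kidneys from moribund animals were homogenized and plated on potato dextrose agar, and CFU/g was counted after 48 h. Group medians were compared with untreated controls by Mann-Whitney.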

Fusarium solani [2] = assay: Antifungal activity against low - inoculum 7.5 x 10^4 conidia/ml Fusarium solani infected in ICR mouse assessed as rate of survival at 6.25 mg/kg, po BID treated 2 days prior of infection; type: functional, organism-based; parameters: dose 6.25 mg/kg
Procedure, shortened: (§2)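 Dosing began 2 days before i.v. F. solani 95-2478 challenge in ICR mice made neutropenic with 5-fluorouracil (150 mg/kg i.v., day −1). Posaconazole oral suspension was gavaged BID through day 9, with observation off drug until day 15, n ≥10 per regimen. Moribund animals were euthanized and scored dead the next day. Kaplan-Meier median survival was compared with untreated controls.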

Fusarium solani [3] = assay: Antifungal activity against inoculum range 7.7 x 10^4 to 7.8 x 10^4 conidia/animal Fusarium solani infected in ICR mouse assessed as rate of survival at 6.25 mg/kg, po BID treated after 12 hrs of inoculation; type: functional, organism-based; parameters: dose 6.25 mg/kg
Procedure, shortened: (§3)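 Neutropenic ICR mice (5-fluorouracil 150 mg/kg i.v., day −1) were infected i.v. with F. solani 95-2478 conidia. Posaconazole oral suspension was gavaged BID starting 12 h postinoculation and continued to day 9, then mice were followed off therapy to day 15. Moribund mice were euthanized and death was recorded the next day. Median and percent survival come from Kaplan-Meier curves versus untreated controls.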

Fusarium solani [4] = assay: Antifungal activity against mid- inoculum 6.5 x 10^5 conidia/ml Fusarium solani infected in ICR mouse assessed as bacterial count in kidney tissue at 6.25 mg/kg, po BID treated 2 days prior of infection; type: functional
Procedure, shortened: (§4)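 Prophylaxis model: posaconazole oral suspension was given by gavage BID starting 2 days before i.v. conidial challenge and continued to day 9. ICR mice were made neutropenic with 5-fluorouracil 150 mg/kg i.v. 1 day pre-inoculation, with n ≥10 per regimen. Kidneys were homogenized and plated on potato dextrose agar, and CFU/g was read after 48 h. Results were compared with untreated controls by Mann-Whitney.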

Fusarium solani [5] = assay: Antifungal activity against low - inoculum 7.5 x 10^4 conidia/ml Fusarium solani infected in ICR mouse assessed as bacterial count in kidney tissue at 6.25 mg/kg, po BID treated 2 days prior of infection; type: functional; procedure, shortened: as §4
Fusarium solani [6] = assay: Antifungal activity against low - inoculum 7.5 x 10^4 conidia/ml Fusarium solani infected in ICR mouse assessed as bacterial count in kidney tissue at 12.5 mg/kg, po BID treated 2 days prior of infection; type: functional; procedure, shortened: as §4
Fusarium solani [7] = assay: Antifungal activity against inoculum range 7.7 x 10^4 to 7.8 x 10^4 conidia/animal Fusarium solani infected in ICR mouse assessed as rate of survival at 25 mg/kg, po BID treated after 12 hrs of inoculation; type: functional, organism-based; parameters: dose 25 mg/kg; procedure, shortened: as §3
Fusarium solani [8] = assay: Antifungal activity against low - inoculum 7.5 x 10^4 conidia/ml Fusarium solani infected in ICR mouse assessed as rate of survival at 12.5 mg/kg, po BID treated 2 days prior of infection; type: functional, organism-based; parameters: dose 12.5 mg/kg; procedure, shortened: as §2
Fusarium solani [9] = assay: Antifungal activity against inoculum of 1x10^5 conidia/ml Fusarium solani isolate 95-2478 after 24 hrs by XTT assay; type: functional, organism-based; details: isolate 95-2478, 24 h
Procedure, shortened: (§5)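 Isolate 95-2478 conidia were grown 10 days at 37°C on potato dextrose agar. They were exposed in microtiter trays to posaconazole (DMSO stock; final 0 to 8 μg/ml) in RPMI with 2% glucose and 0.165 M MOPS, pH 7.0. Incubation ran 24 or 48 h, and XTT reduction was read at 492 nm in triplicate. Absorbance was expressed as percent of growth control, and IC50/IC90 came from a four-parameter inhibitory sigmoid fit.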

[10] = Drug concentration in uninfected nonimmunosppressed ICR mouse serum at 50 mg/kg, po BID after 4 hrs; type: ADME, organism-based; parameters: dose 50 mg/kg, route oral; details: read-out: Drug uptake
Procedure, shortened: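 Uninfected, nonimmunosuppressed mice received 5 oral-gavage BID doses, and serum was taken 4 h after the last dose. Serum (100 μl, duplicate) was placed in wells cut in potato dextrose agar seeded with Candida kefyr ATCC 66028 at 1 × 10^4 cells/ml. Inhibition zones were measured after 48 h, and concentration was interpolated from a standard curve.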

Fusarium solani [11] = assay: Antifungal activity against mid- inoculum 6.5 x 10^5 conidia/ml Fusarium solani infected in ICR mouse assessed as rate of survival at 12.5 mg/kg, po BID treated 2 days prior of infection; type: functional, organism-based; parameters: dose 12.5 mg/kg; procedure, shortened: as §2
Fusarium oxysporum = assay: Antifungal activity against Fusarium oxysporum isolate infected in ICR mouse; type: functional
Fusarium solani [12] = assay: Antifungal activity against inoculum range 6.5 x 10^5 to 6.8 x 10^5 conidia/animal Fusarium solani infected in ICR mouse assessed as bacterial count in kidney tissue at 12.5 mg/kg, po BID treated after 12 hrs of inoculation; type: functional; procedure, shortened: as §1
Fusarium solani [13] = assay: Antifungal activity against inoculum range 6.5 x 10^5 to 6.8 x 10^5 conidia/animal Fusarium solani infected in ICR mouse assessed as rate of survival at 6.25 mg/kg, po BID treated after 12 hrs of inoculation; type: functional, organism-based; parameters: dose 6.25 mg/kg; procedure, shortened: as §3
Fusarium solani [14] = assay: Antifungal activity against high inoculum 2.9 x 10^6 conidia/animal Fusarium solani infected in ICR mouse assessed as bacterial count in kidney tissue at 12.5 mg/kg, po BID treated after 12 hrs of inoculation; type: functional; procedure, shortened: as §1
Fusarium solani [15] = assay: Antifungal activity against high inoculum 2.9 x 10^6 conidia/animal Fusarium solani infected in ICR mouse assessed as rate of survival at 6.25 mg/kg, po BID treated after 12 hrs of inoculation; type: functional, organism-based; parameters: dose 6.25 mg/kg; procedure, shortened: as §3
Fusarium solani [16] = assay: Antifungal activity against inoculum range 7.7 x 10^4 to 7.8 x 10^4 conidia/animal Fusarium solani infected in ICR mouse assessed as rate of survival at 12.5 mg/kg, po BID treated after 12 hrs of inoculation; type: functional, organism-based; parameters: dose 12.5 mg/kg; procedure, shortened: as §3
Fusarium solani [17] = assay: Antifungal activity against low - inoculum 7.5 x 10^4 conidia/ml Fusarium solani infected in ICR mouse assessed as bacterial count in kidney tissue at 50 mg/kg, po BID treated 2 days prior of infection; type: functional; procedure, shortened: as §4
Fusarium solani [18] = assay: Antifungal activity against inoculum range 6.5 x 10^5 to 6.8 x 10^5 conidia/animal Fusarium solani infected in ICR mouse assessed as bacterial count in kidney tissue at 50 mg/kg, po BID treated after 12 hrs of inoculation; type: functional; procedure, shortened: as §1
Fusarium solani [19] = assay: Antifungal activity against mid- inoculum 6.5 x 10^5 conidia/ml Fusarium solani infected in ICR mouse assessed as bacterial count in kidney tissue at 50 mg/kg, po BID treated 2 days prior of infection; type: functional; procedure, shortened: as §4
Fusarium solani [20] = assay: Antifungal activity against inoculum of 1x10^4 conidia/ml Fusarium solani isolate 95-2478 after 48 hrs by XTT assay; type: functional, organism-based; details: isolate 95-2478, 48 h; procedure, shortened: as §5
Fusarium solani [21] = assay: Antifungal activity against high inoculum 2.9 x 10^6 conidia/animal Fusarium solani infected in ICR mouse assessed as bacterial count in kidney tissue at 25 mg/kg, po BID treated after 12 hrs of inoculation; type: functional; procedure, shortened: as §1
Fusarium solani [22] = assay: Antifungal activity against mid- inoculum 6.5 x 10^5 conidia/ml Fusarium solani infected in ICR mouse assessed as bacterial count in kidney tissue at 25 mg/kg, po BID treated 2 days prior of infection; type: functional; procedure, shortened: as §4

## CC[C@@H]([C@H](C)O)n1ncn(-c2ccc(N3CCN(c4ccc(OC[C@@H]5CO[C@@](Cn6cncn6)(c6ccc(F)cc6F)C5)cc4)CC3)cc2)c1=O [POSACONAZOLE]
Fusarium solani [1]
  log10CFU/g: 6
Fusarium solani [2]
  Activity: Active
Fusarium solani [3]
  Activity: Active
Fusarium solani [4]
  log10CFU/g: 5.6
Fusarium solani [5]
  log10CFU/g: 2.8
Fusarium solani [6]
  log10CFU/g: 4.4
Fusarium solani [7]
  Activity: Active
Fusarium solani [8]
  Activity: Active
Fusarium solani [9]
  IC90: 7.2 µg/mL (≈ 10.3 µM)
Fusarium solani [9]; read-out: IC90
  IC90: > 8 µg/mL
[10]
  concentration at 4 h: 5300 ng/mL
Fusarium solani [11]
  Activity: Active
Fusarium oxysporum
  MIC: > 16 µg/mL
Fusarium solani [12]
  log10CFU/g: 5.8
Fusarium solani [13]
  Activity: Active
Fusarium solani [14]
  log10CFU/g: 5.3
Fusarium solani [15]
  Activity: Active
Fusarium solani [16]
  Activity: Active
Fusarium solani [17]
  log10CFU/g: 2.9
Fusarium solani [18]
  log10CFU/g: 5.4
Fusarium solani [19]
  log10CFU/g: 4.7
Fusarium solani [20]
  IC50: 4.7 µg/mL (≈ 6.71 µM)
  IC90: > 8 µg/mL
Fusarium solani [21]
  log10CFU/g: 5.3
Fusarium solani [22]
  log10CFU/g: 5.5
